ASAP1 GAP inh: blocks human ASAP1-stimulated Arf1 GTP hydrolysis; inhibition, % at 16.5 µM; 0.19% of 360,000 active; GDP FP detection; AID 624377; in the data active means inhibition above about 25%;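 further: 0% = vehicle with enzyme and substrate and 100% = no enzyme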
APOBEC3G inh: APOBEC3G (human) deaminase inhibition; Q9HC16; recombinant A3G, ssDNA deamination FAM/TAMRA fluorescence; inhibition, % at 20 µM; 0.28% of 330,000 active;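 active means inhibition of at least 40% at 20 µM, with no more than 30% in the related APOBEC3A deaminase screen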;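 further: plate controls were DMSO wells with A3G for no effect and wells lacking A3G enzyme for full effect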
Statin myotox sup: protects C2C12 myotubes from simvastatin toxicity; 0.78% of 330,000 active; rescue of ATP level, % at 7.49 µM; ATP luminescence, 48 h; scaled: DMSO 0, geranylgeraniol control 100;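 active means mean ATP rescue above about 67%, or every replicate alone reaching that limit, limit read from the data, passing the limit was not always enough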;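 further: myotubes were challenged with 10 µM simvastatin during compound exposure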
A3A deaminase: human APOBEC3A DNA deaminase inhibition; recombinant A3A, FAM/TAMRA ssDNA deamination fluorescence; inhibition, % at 20 µM; 0.41% of 330,000 active;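 active means at least 40% inhibition at 20 µM here, with at most 30% in a related deaminase screen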;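 further: plate controls were A3A with DMSO for no effect and wells lacking A3A enzyme for full effect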
Target sequence (P31941 whole entry, looked up): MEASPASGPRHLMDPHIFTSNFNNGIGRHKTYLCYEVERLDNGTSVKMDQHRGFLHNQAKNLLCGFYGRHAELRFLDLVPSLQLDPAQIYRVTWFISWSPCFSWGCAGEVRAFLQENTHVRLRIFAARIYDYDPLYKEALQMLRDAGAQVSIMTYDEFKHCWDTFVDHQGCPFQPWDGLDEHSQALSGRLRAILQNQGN
SUMO Mot1 rescue: blocks SUMOylation pathway, rescuing yeast Mot1-301 growth | S. cerevisiae Mot1-301 growth rescue, ATP luminescence, 38.5C; percent above DMSO median, 100 means doubled | growth rescue, % at 18.8 µM | 1% of 320,000 active;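 active means every valid replicate shows activation above 250% relative to neutral control wells; inactive means the rest, any valid replicate at or below 250%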;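 further: OY570 slx delta 5 strain wells were the positive control but not used for scaling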
ARFGAP1 inhibitor: rat ARFGAP1 inhibition; Q62848; 0.26% of 360,000 active; inhibition, % at 16.5 µM; Arfgap1-stimulated ARF1 GTP hydrolysis, GDP FP detection;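 active means inhibition above a per-plate limit, mean inhibition of low control wells plus 3 SD, cut at about 25% in these data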;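 further: 0% = DMSO wells with enzyme and 100% = wells lacking Arfgap1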
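System: truncated rat Arfgap1 GAP domain / Benchmarks: high control wells lacking Arfgap1, low control full reaction with DMSO / Times: compound-enzyme preincubation 20 min, reaction 120 min, detection 60 min, 25 °C / Repeats: one replicate per compound / Also added: human ARF1(Δ1-17)-GTP substrate / Measured by: Tracer-displacement fluorescence polarization with EDTA stop, 620/688 nm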
ARFGAP1 inh conf: rat ARFGAP1 inhibition, confirmed | shares compounds with ARFGAP1 inhibitor | ARFGAP1-stimulated ARF1 GTP hydrolysis, GDP tracer FP | inhibition, % at 16.5 µM | 30% of 890 active | AID 651608;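 active means average inhibition over triplicates above the hit cutoff set in the earlier primary screen, cut at about 25% in these data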;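 further: 0% = Arfgap1 plus ARF1-GTP with DMSO and 100% = wells lacking Arfgap1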
Target sequence (Q62848 whole entry, looked up): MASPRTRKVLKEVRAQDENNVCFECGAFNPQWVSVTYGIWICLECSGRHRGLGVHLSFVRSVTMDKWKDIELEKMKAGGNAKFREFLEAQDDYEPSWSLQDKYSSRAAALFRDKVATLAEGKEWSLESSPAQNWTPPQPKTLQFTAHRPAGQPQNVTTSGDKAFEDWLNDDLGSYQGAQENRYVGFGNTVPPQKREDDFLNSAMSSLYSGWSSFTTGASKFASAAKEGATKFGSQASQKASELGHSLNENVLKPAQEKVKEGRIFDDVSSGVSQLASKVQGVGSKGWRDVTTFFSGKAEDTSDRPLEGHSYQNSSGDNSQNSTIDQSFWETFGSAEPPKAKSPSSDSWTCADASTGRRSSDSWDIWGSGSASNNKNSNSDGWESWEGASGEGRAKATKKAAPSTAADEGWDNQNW
Numbers without * were called inactive; / = no result given; + = active, no number. This is a sample that favours compounds with a hit; in the whole collection about 2.1% have one here.

SMILES	ASAP1 GAP inh	APOBEC3G inh	Statin myotox sup	A3A deaminase	SUMO Mot1 rescue	ARFGAP1 inhibitor	ARFGAP1 inh conf
O=C(COC(=O)CNC(=O)c1ccc(Cl)cc1Cl)NC1CCCCC1	0	-2	/	2	-13	27*	1
O=C(C1COc2ccccc2O1)N1CCN(c2nc3ccccc3s2)CC1 (centres undefined)	14	-4	24	2	3	4	/
O=C(Nc1cc([N+](=O)[O-])ccc1Cl)c1cccnc1	-10	-5	-2	-5	-12	25*	4
O=C(CSCC(=O)N1CCOCC1)Nc1nc(-c2ccc3c(c2)OCO3)cs1	18	-9	13	-6	12	-4	/
Cc1ccnc(Nc2ccc(CCO)cc2)n1	-6	/	-7	/	/	27*	3
C[C@H](CO)N1C[C@H](C)[C@@H](CN(C)S(=O)(=O)c2cn(C)cn2)OCc2cnnn2CCCC1=O	-1	/	9	/	/	51*	-1
Cc1ccc(S(=O)(=O)Oc2ccc(/C=C(/NC(=O)c3ccccc3)C(=O)NCC(=O)O)cc2)cc1	13	-5	/	-1	6	12	/
COCC(C)n1c(C)cc(C(=O)CN2c3cccc4cccc(c34)S2(=O)=O)c1C (centres undefined)	9	-10	0	-3	30	29*	26*
OCCOCCNc1ncnc2sc(-c3ccccc3)cc12	3	1	-16	1	12	36*	1
COc1ccc(OC)c(-n2nnnc2SCC(=O)Nc2ccc3c(c2)OCCO3)c1	11	0	-15	2	10	49*	45*
COc1cc(OC)c(OC)cc1/C=N/n1c(-c2n[nH]c3c2CCC3)n[nH]c1=S	-12	39	6	-6	-5	-1	/
Cc1ccc2[nH]c3c(=O)n(CC(=O)N4CC(C)CC(C)C4)ncc3c2c1 (centres undefined)	17	-2	8	-6	-9	31*	41*
COc1ccc(-n2c(SCC(=O)O)nc3sc4c(c3c2=O)CCCC4)cc1	20	-3	-4	2	7	35*	52*
CCCC#Cc1cnc2c(c1)C(=O)N([C@@H](C)CO)C[C@H](C)[C@H](CN(C)C(=O)c1ccccc1)O2	/	/	2	/	/	/	/
O=c1/c(=C/c2ccccn2)sc2nc3ccccc3n12	-8	-4	/	-1	-15	3	/
Cc1c(C(=O)NN)nn(-c2ccc(Cl)cc2)c(=O)c1C#N	7	-5	/	-3	-2	25*	-1
COc1ccc(CNc2ncc(-c3ccccc3)n2C)cc1	-10	-1	11	-3	337	7	/
O=[N+]([O-])c1cc(C(F)(F)F)cc([N+](=O)[O-])c1Sc1n[nH]c(C(F)(F)F)n1	13	-9	/	-6	-7	29*	-11
COc1ccc(-c2csc(NC(=O)CN3C(=O)NC4(CCCC4)C3=O)n2)cc1OC	-7	-6	9	8	-6	27*	4
C[C@@H]1CN([C@H](C)CO)S(=O)(=O)c2ccc(C#Cc3cccc(F)c3)cc2O[C@@H]1CN(C)CC1CC1	/	/	11	/	/	/	/
O=C(Cn1c(=O)oc2ccccc21)Nc1ccc(Cl)cc1Cl	-8	-2	/	2	2	25*	-2
COc1ccccc1NC(=O)NC1(C(=O)N2CCOCC2)CCCCC1	-9	-5	14	-2	-9	-6	/
C[C@H](NC(=O)[C@H](Cc1ccccc1)n1c(=O)[nH]c2ccccc2c1=O)C(=O)N1CCC[C@H]1C(=O)O	10	1	-3	3	-9	11	/
CCC1Nc2ncnc(N3CCCCC3)c2N(Cc2ccc(Cl)cc2)C1=O (centres undefined)	-6	-6	18	-4	23	29*	1
COC(=O)C1=C(C)N(Cc2ccccc2C(F)(F)F)C(=NCc2ccccc2)NC1c1ccc(C(F)(F)F)cc1 (centres undefined)	3	/	/	/	/	25*	11
SMILES	ASAP1 GAP inh	APOBEC3G inh	Statin myotox sup	A3A deaminase	SUMO Mot1 rescue	ARFGAP1 inhibitor	ARFGAP1 inh conf
COc1ccc(S(=O)(=O)N2CC[C@@H]3[C@H]2c2cc(C#Cc4ccccc4OC)ccc2N[C@@H]3CO)cc1	/	/	-10	/	/	/	/
O=C1NC(=S)N(C(=O)c2ccc(F)cc2)/C1=C/c1ccccc1	7	-8	1	2	5	-4	/
O=C(O)c1ccc(CSc2nc3ccccc3[nH]2)cc1	-16	-6	-3	0	0	29*	-3
CC=Cc1ccc2n(c1=O)C[C@H]1[C@H](CO)[C@@H](C(=O)NCC3CC3)[C@@H]2N1C(=O)c1ccccc1 (mixture of isomers)	/	/	-26	/	/	/	/
COc1ccc(OCC(=O)NCCCn2ccnc2)cc1	-10	-1	11	30	186	-11	/
O=C(NC1(O)C(=O)c2ccccc2C1=O)c1c(Cl)cccc1Cl	21	-7	/	-5	1	26*	10
COC(=O)/C(C#N)=C/c1ccc(C)o1	7	-12	0	-6	-15	25*	-4
CCOC(=O)C1=C(CBr)NC(=O)NC1C (centres undefined)	9	-4	-2	0	-9	33*	0
CC(=O)c1ccc(OCc2cc(C(=O)N3CCC[C@H]3CO)no2)cc1	1	-5	-5	-3	21	11	/
COC(=O)C1=C(C)N(Cc2cccc(C(F)(F)F)c2)C(=NCc2ccccc2C(F)(F)F)NC1c1cccc(F)c1 (centres undefined)	-2	/	/	/	/	27*	13
O=C(NCC(F)(F)F)[C@@H]1[C@@H](CO)[C@@H]2Cn3c(cccc3=O)[C@@H]2N1C(=O)C1CCC1	/	/	-21	/	/	/	/
O=C(N/N=C/c1ccccn1)c1cc(-c2ccc3ccccc3c2)n[nH]1	14	0	/	0	0	29*	100*
CN1C(=O)c2cc(NS(C)(=O)=O)ccc2OC[C@H]2O[C@H](CC(=O)N3CCOCC3)CC[C@@H]21	/	/	-9	/	/	/	/
C[C@@H]1CN([C@@H](C)CO)C(=O)Cc2cc(NS(C)(=O)=O)ccc2O[C@@H]1CN(C)Cc1ccc(C(=O)O)cc1	/	/	5	/	/	/	/
COc1cccc(/C=N/n2c(=S)n(C)c3cc(C)c(C)cc32)c1OC	19	-7	-12	-6	-10	8	/
O=c1cc(Nc2ccc3c(c2)OCCO3)[nH]c(=O)n1Cc1ccc(F)cc1	-4	4	1	1	4	27*	-2
C=CCOc1ccc(/C=C/C(=O)Nc2ccc(C(=O)NC)cc2)cc1	19	4	-12	23	5	29*	37*
O=[N+]([O-])c1ccc(N/N=C2\CC3CC=CC23)cc1 (centres undefined)	7	-11	/	-2	/	28*	3
CNC[C@@H]1OCCCC[C@@H](C)Oc2ccc(NC(=O)c3ccccc3)cc2C(=O)N([C@@H](C)CO)C[C@H]1C	/	/	-22	/	/	/	/

Source: PubChem BioAssay (several laboratories)
